Laboratory results from ChEMBL document CHEMBL1641498, “Synthesis and structure-activity relationships of novel benzoxaboroles as a new class of antimalarial agents” (Bioorg Med Chem Lett, 2011).
pIC50: −log10 of the molar value. In brackets after ≈: the same amount, converted by molar mass.

Tested on: Jurkat
Experiment: Cytotoxicity against human Jurkat cells after 72 hrs by MTT assay
Format: cell-based
Settings: not given
In short: (§1)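 Each cell line exposed to compounds over a 12-point concentration curve in triplicate for 72 h; viability read by MTT, IC50 determined.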
`O=C(O)CCc1cccc2c1B(O)OC2` gave a pIC50 of 4.22.

Tested on: HeLa
Experiment: Cytotoxicity against human HeLa cells after 72 hrs by MTT assay
Format: cell-based
Settings: not given
In short: as §1
For `O=C(O)CCc1cccc2c1B(O)OC2`, the pIC50 was < 4.00.

Tested on: Plasmodium falciparum
Experiment: Antimalarial activity against Plasmodium falciparum W2 infected in human erythrocytes assessed as reduction of parasitemia after 48 hrs by flow cytometry
Format: functional, organism-based
Settings: W2, 48 h
In short: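 Erythrocytic-stage W2 parasites cultured in human erythrocytes in RPMI-1640 with 10% human serum or 0.5% Albumax; sorbitol-synchronized to ring stage. Serial dilutions from 10 mM stocks; 2% hematocrit, 1% parasitemia, 3% O2/5% CO2/N2, 48 h.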
`O=C(O)CCc1cccc2c1B(O)OC2` showed a pIC50 of 7.59.
For `O=C(O)CCCc1cccc2c1B(O)OC2`, the pIC50 was 6.21.
`O=C(O)CCCCc1cccc2c1B(O)OC2` gave a pIC50 of 5.70.
For `O=C(O)COc1cccc2c1B(O)OC2`, the pIC50 was 6.34.
Work on `O=C(O)CNc1cccc2c1B(O)OC2` yielded a pIC50 of 6.02.
With `CN(CC(=O)O)c1cccc2c1B(O)OC2` the pIC50 was < 5.30.
With `CC(=O)CCc1cccc2c1B(O)OC2` the pIC50 was 5.57.
`COC(=O)CCc1cccc2c1B(O)OC2` gave a pIC50 of 6.49.
Compound `NC(=O)CCc1cccc2c1B(O)OC2` has a pIC50 of 5.89.
For `CN(C)C(=O)CCc1cccc2c1B(O)OC2`, the pIC50 was < 5.30.
With `O=C(CCc1cccc2c1B(O)OC2)NS(=O)(=O)C1CC1` the pIC50 was 6.34.
In the case of `N#CCCc1cccc2c1B(O)OC2`, the pIC50 was 5.99.
For `NCCCc1cccc2c1B(O)OC2`, the pIC50 was 6.28.
For `OB1OCc2cccc(CCc3nn[nH]n3)c21`, the pIC50 was 6.80.
`O=C(O)CCc1ccc2c(c1)B(O)OC2` gave a pIC50 of 6.92.
`O=C(O)CCc1ccc2c(c1)COB2O` gave a pIC50 of 5.54.
For `O=C(O)CCc1cccc2c1COB2O`, the pIC50 was < 5.30.
In the case of `O=C(O)CCc1cccc2c1B(O)OCC2`, the pIC50 was < 5.30.
In the case of `CC(C)(Cc1cccc2c1B(O)OC2)C(=O)O`, the pIC50 was < 5.30.
For `CC1(C)OB(O)c2c(CCC(=O)O)cccc21`, the pIC50 was < 5.30.

Tested on: not listed separately
Experiment: Solubility of the compound in water at pH 7
Format: physicochemical
Settings: not given
With `O=C(O)CCc1cccc2c1B(O)OC2` the solubility was 750 µg/mL (≈ 3.64 mM).
